A short description of series [1]: AUC (0 to infinity) in CD-1 mouse at 2 mg/kg, iv administered as single bolus dose by LC-MS/MS analysis. The series is classed as ADME, organism-based. Also noted: time infinity, dose 2 mg/kg, route intravenous. To be noted: plasma. The procedure, abridged: (§1)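 Single 2 mg/kg IV bolus via lateral tail vein to male CD-1 mice. Mice euthanized at 0.083–24 h, 3 per time point (27 animals); cardiac-puncture blood into heparin on ice, plasma spun at 4 °C and immediately extracted with acetonitrile/0.1% formic acid plus IS, LC-MS/MS. Noncompartmental CL = Dose/AUC0–inf, t1/2 = 0.693/k, Vss from AUMC/AUC, MRT = Vss/CL.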

Series [2] can be described thus: Plasma clearance in CD-1 mouse at 2 mg/kg, iv administered as single bolus dose by LC-MS/MS analysis. It counts as ADME, organism-based. On the set-up: dose 2 mg/kg, route intravenous. In short, it runs like this:
as §1

Series [3] is described as follows: Mean residence time in CD-1 mouse at 2 mg/kg, iv administered as single bolus dose by LC-MS/MS analysis. The series is classed as ADME, organism-based. On the set-up: dose 2 mg/kg, route intravenous. To be noted: in vivo. The procedure, abridged: as §1
Series [4] can be described thus: Half life in CD-1 mouse at 2 mg/kg, iv administered as single bolus dose by LC-MS/MS analysis. It counts as ADME, organism-based. On the set-up: dose 2 mg/kg, route intravenous. Conditions: in vivo. The procedure, abridged:
as §1

Series [5] in a line: Volume of distribution at steady state in CD-1 mouse at 2 mg/kg, iv administered as single bolus dose by LC-MS/MS analysis. The series is classed as ADME, organism-based. On the set-up: dose 2 mg/kg, route intravenous. Conditions: in vivo, read-out: Vdss. The procedure, abridged:
as §1

Series [6] can be described thus: In vitro half life in CD-1 mouse plasma at 0.83 uM by LC-MS/MS analysis. It counts as ADME, cell-free. In short, it runs like this:
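Screening stability: compound at 0.83 µM in mouse plasma at 37 °C, up to 3 h; timed aliquots quenched into acetonitrile with tolbutamide IS, centrifuged, LC-MS/MS; half-life from depletion, CLint = (0.693/t1/2)/plasma concentration.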

Series [7] has as its system Plasma. Nature of the series: Drug metabolism in CD-1 mouse plasma assessed as hydrolysis metabolite formation rate by LC-MS/MS analysis. The series is classed as ADME, cell-free. The procedure, abridged:
(§2)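 Mouse plasma depletion kinetics at 37 °C, substrate range 0.0023–5 µM, up to 3 h; samples quenched into acetonitrile/tolbutamide, LC-MS/MS. CLint per concentration from t1/2; apparent Vmax and Km fitted by nonlinear regression to Michaelis-Menten, formation rate simulated from fit; mean of two replicates.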

Series [8] in a line: Drug metabolism in CD-1 mouse liver microsomes assessed as hydrolysis metabolite formation rate by LC-MS/MS analysis. It counts as ADME. The procedure, abridged:
(§3)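 Mouse liver microsomes 0.25 mg/mL in 0.1 M phosphate pH 7.4, with or without 1 mM NADPH, substrate 0.0023–5 µM; sampling to 40 min into acetonitrile/IS, LC-MS/MS depletion. Hydrolysis Vmax/Km solved from no-NADPH incubations, then NADPH-dependent constants; metabolite formation rate simulated from fitted constants; duplicates.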

Series [9] can be described thus: Drug metabolism in CD-1 mouse NADPH-fortified liver microsomes assessed as hydrolysis metabolite formation rate by LC-MS/MS analysis. It counts as ADME. The procedure, abridged: as §3
The test system of series [10] is Plasma. Nature of the series: Drug metabolism in CD-1 mouse plasma assessed as maximum intrinsic clearance for hydrolysis metabolite formation by LC-MS/MS analysis. The series is classed as ADME, cell-free. In short, it runs like this:
as §2

Series [11] is described as follows: Ratio of drug level in blood to plasma in CD-1 mouse at 1 uM treated 20 mins after amide hydrolysis inhibitor DFP challenge measured after 1 hr by LC-MS/MS analysis. It counts as ADME. Conditions: whole blood. In short, it runs like this:
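Fresh whole blood pre-incubated 20 min with 100 µM DFP, warmed to 37 °C, spiked to 1 µM, incubated 1 h, then plasma separated; reference plasma spiked at 1 µM. Extracted with 6 volumes acetonitrile/IS, LC-MS/MS; ratio = reference plasma peak area / treated plasma peak area.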

Series [12] can be described thus: Fraction unbound in CD-1 mouse liver microsomes after 7 hrs by equilibrium dialysis method. It counts as ADME. The procedure, abridged: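 Equilibrium dialysis of 0.25 mg/mL mouse liver microsomes in phosphate buffer against PBS, 7 h at 37 °C, 5% CO2, test compound 0.1, 0.5 or 2 µM, triplicate; LC-MS/MS; fraction unbound = buffer/microsome concentration.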
In general terms: Microsomes from liver hold many membrane-bound enzymes, among them those of drug oxidation.

The nature of series [13]: Fraction unbound in CD-1 mouse plasma after 7 hrs by equilibrium dialysis method. It counts as ADME, cell-free. The procedure, abridged: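 Mouse plasma pre-treated 20 min with 100 µM DFP to block hydrolysis, spiked at 0.1, 0.5 or 2 µM, equilibrium dialysis against PBS for 7 h at 37 °C, 5% CO2, triplicate; matrix-matched samples extracted with acetonitrile/IS, LC-MS/MS; fu = buffer/plasma concentration.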
(In general: In equilibrium dialysis only unbound substance equilibrates across the membrane.)

With `CC(C)NC(=O)[C@H]1CC[C@@H](n2/c(=N/C(=O)c3cc(F)cc(Cl)c3)[nH]c3ccc(CN4CCC(C(C)(C)O)CC4)cc32)CC1`, in [1], the area under the curve AUC(0-inf) (usually total exposure, with the tail of the curve extrapolated) came to 1.53 µM·h. In addition, in series [2], the clearance (in general, the rate of elimination divided by the concentration) is 35.7 mL/min/kg. Besides, the MRT (as a rule, the average time that molecules of a dose stay in the body) in series [3] turned out to be 2.56 h. For the same compound, the half-life (as a rule, the time in which the quantity being followed falls by half) in series [4] is 2.08 h. Further, in series [5], the Vd stood at 5.47 L/kg. Moreover, in series [6], the half-life at 0.83 µM was 8.2 h. Moreover, the “Vmax(app)” value worked out at 0.305 pmol/min/mL with Plasma [7], 2.49 pmol/min/mg in series [8] and 279 pmol/min/mg in [9]. The figures for the Km (in the series with Plasma [7] (read-out: Km(app)); in series [8] (read-out: Km(app)); in [9] (read-out: Km(app))) were 0.146 µM, 0.053 µM and 1.9 µM, respectively. Further, the CL in the series on Plasma [10] amounted to 2.09 uL/min.ml. Besides, the blood plasma ratio at 1 h, 1 µM in series [11] turned out to be 0.9. Moreover, the fraction unbound – broadly, free concentration divided by total concentration – at 7 h in series [12] was 0.22; in series [13] it was 0.011.

Source of the values: ChEMBL document CHEMBL3526060, “Impact of hydrolysis-mediated clearance on the pharmacokinetics of novel anaplastic lymphoma kinase inhibitors” (Drug Metab Dispos, 2013).
